Source: ChEMBL document CHEMBL1157350, “The structure-activity relationship study on 2-, 5-, and 6-position of the water soluble 1,4-dihydropyridine derivatives blocking N-type calcium channels” (Bioorg Med Chem Lett, 2008)
≈ marks a conversion by molar mass, not a printed value.

Columns and labels:
[1] = Inhibition of voltage-dependent N-type calcium channel in human IMR32 cells assessed as effect on calcium influx; assay type: cell-based; details: IMR-32
[2] = biological target: Voltage-gated L-type calcium channel (Rattus norvegicus, UniProt P22002+Q02485+P27732); assay: Inhibition of voltage-dependent L-type calcium channel in rat thoracic aorta ring assessed as effect on high K+ induced contraction by Magnus method; assay type: tissue-based
Rattus norvegicus = species on record: Rattus norvegicus; assay: Inhibition of voltage-dependent N-type calcium channel in rat superior cervical ganglion neurons assessed as effect on Ba2+ current at holding potential of -60 mV at 10 uM by electrophysiology; assay type: tissue-based
[3] = Aqueous solubility of the compound; assay type: physicochemical; details: buffer
Outline: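 Aqueous suspension left overnight, centrifuged at 10,000 rpm for 5 min; supernatant diluted and quantified by HPLC.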

[4] = Distribution coefficient, log D of the compound; assay type: physicochemical; details: octanol/water
Outline: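 Calculated logD at pH 7.4 (PrologD).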

IC50 [1] [µM]	IC50 [2] [µM]	solubility [3] [mg/mL]	logD [4]	Compound	inhibition (Rattus norvegicus) [%]
2	3.2			COC(OC)C1=C(C(=O)OC/C=C/c2ccc(C(F)(F)F)cc2)C(c2cccc(Cl)c2)C(C(=O)O)=C(C)N1 (stereo unspecified)	
1.7	1.4			COC(OC)C1=C(C(=O)OC/C=C/c2ccc(Cl)cc2)C(c2cccc(Cl)c2)C(C(=O)O)=C(C)N1 (stereo unspecified)	
1.8	2			COC(OC)C1=C(C(=O)OC/C=C/c2ccc(F)cc2)C(c2cccc(Cl)c2)C(C(=O)O)=C(C)N1 (stereo unspecified)	
2.1	0.54			COc1ccc(/C=C/COC(=O)C2=C(C(OC)OC)NC(C)=C(C(=O)O)C2c2cccc(Cl)c2)cc1 (stereo unspecified)	
1.4	1			COC(OC)C1=C(C(=O)OC/C=C/c2cccc(Cl)c2)C(c2cccc(Cl)c2)C(C(=O)O)=C(C)N1 (stereo unspecified)	
3	8.1	> 15	1.29	COC(OC)C1=C(C(=O)OC/C=C/c2ccccc2)C(c2cccc(Cl)c2)C(C(=O)O)=C(C)N1 (stereo unspecified)	85

The next lines start with the molecule.

Compound	IC50 [1] [µM]	IC50 [2] [µM]	solubility [3] [mg/mL]	logD [4]	inhibition (Rattus norvegicus) [%]
COC(OC)C1=C(C(=O)O)C(c2cccc(Cl)c2)C(C(=O)OC/C=C/c2ccccc2)=C(C)N1 (stereo unspecified)	3.9	1.3			
CN[C@@H](CC(C)C)C(=O)NCCCC(c1ccc(F)cc1)c1ccc(F)cc1					83
COc1cccc(/C=C/COC(=O)C2=C(C(OC)OC)NC(C)=C(C(=O)O)C2c2cccc(Cl)c2)c1 (stereo unspecified)	3	4.4			
CCC1=C(C(=O)OC/C=C/c2ccccc2)C(c2cccc(Cl)c2)C(C(=O)O)=C(C)N1 (stereo unspecified)	0.81	0.007			
COC(OC)C1=C(C(=O)OC/C=C/c2ccccc2Cl)C(c2cccc(Cl)c2)C(C(=O)O)=C(C)N1 (stereo unspecified)	1.8	0.7			
CC1=C(C(=O)O)C(c2cccc(Cl)c2)C(C(=O)OC/C=C/c2ccccc2)=C(C#N)N1 (stereo unspecified)	5.8	2			
CC1=C(C(=O)O)C(c2cccc(Cl)c2)C(C(=O)OCCC(c2ccccc2)c2ccccc2)=C(C(F)(F)F)N1 (stereo unspecified)	1.7		3.5 (≈ 6.3 mM)	3.51	
CC1=NC(C)=C(C(=O)O)C(c2cccc(Cl)c2)/C1=C(\O)OC/C=C/c1ccccc1 (stereo unspecified)	1				
COCCOC(=O)C1=C(C)NC(C)=C(C(=O)OC/C=C/c2ccccc2)C1c1cccc([N+](=O)[O-])c1 (stereo unspecified) [CILNIDIPINE]	1.6				
COc1ccccc1/C=C/COC(=O)C1=C(C(OC)OC)NC(C)=C(C(=O)O)C1c1cccc(Cl)c1 (stereo unspecified)	2.5	5.9	10.2 (≈ 19.8 mM)	1.2	
CC1=C(C(=O)O)C(c2cccc([N+](=O)[O-])c2)C(C(=O)OC/C=C/c2ccccc2)=C(C)N1 (stereo unspecified)	3.5				
